# Source: PubChem BioAssay AID504346 (Broad Institute, 2011)
# Active and inactive are the calls of the source.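 How the source made its calls: active means fitted curve reaches 10% of the positive control caspase activation at or below the top valid tested dose; inactive means signal shifts the opposite way, plus the rest.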
# Test system: MEWO unprimed cells, caspase-Glo luminescence, 3 h
# Test: apoptosis induction in MEWO without priming – cell-based, human MEWO, caspase luminescence, dry powder, set 3, counter-screen for Bcl2-A1 inhibitor project, dose response (AID 504346)
# Details: not given
# Summary of the method: (§1)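 Assay system – unprimed human MEWO cells engineered to express A1 · Input – 2500 cells per well · Buffer or medium – RPMI-1640 plus 10% FBS · Schedule – 3 h compound at 37 °C, 1 h reagent at RT · Detection – CaspaseGlo luminescence, reagent diluted 1:1 in 50 mM HEPES · Evaluation – caspase activation level per well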
row,Compound,AC10
1,O=c1c([N+](=O)[O-])c(Cl)c2ccccc2n1Cc1ccccc1,33.6 µM
2,CC1(C)CCC(c2ccc(Cl)cc2)=C(CN2CCN(c3ccc(C(=O)NS(=O)(=O)c4ccc(N[C@H](CCN5CCOCC5)CSc5ccccc5)c(S(=O)(=O)C(F)(F)F)c4)cc3)CC2)C1,3.09 µM
3,COCCn1c(=O)c([N+](=O)[O-])c(Cl)c2ccccc21,> 35 µM (inactive)
4,O=c1[nH]c2ccccc2c(Cl)c1[N+](=O)[O-],> 35 µM (inactive)
5,Cn1c(=O)c([N+](=O)[O-])c(S(C)(=O)=O)c2ccccc21,> 35 µM (inactive)

# Test system: not listed separately
# Test: as above
# Details: MEWO unprimed cells, caspase-Glo luminescence, 3 h; at 35 µM (top of the series)
# Summary of the method: as §1
row,Compound,caspase activation
1,CCn1c(=O)c([N+](=O)[O-])c(Cl)c2ccccc21,5.44% (inactive)
2,O=c1[nH]c2ccccc2c(O)c1[N+](=O)[O-],-0.15% (inactive)
3,Cc1ccc(Sc2c([N+](=O)[O-])c(=O)n(C)c3ccccc23)cc1,1.27% (inactive)
4,COCCn1c(=O)c([N+](=O)[O-])c(Sc2ccc(C)cc2)c2ccccc21,1.99% (inactive)
5,C/C(=N\Nc1nc(N2CCCCC2)nc(N2CCCCC2)n1)c1ccc(F)cc1,-0.441% (inactive)
6,CCn1c(=O)c([N+](=O)[O-])c(Sc2ccc(C)cc2)c2ccccc21,2.11% (inactive)
7,Cc1ccc(Sc2c([N+](=O)[O-])c(=O)n(Cc3ccccc3)c3ccccc23)cc1,0.173% (inactive)
8,COc1ccc(N2CCN(c3nc(NCCc4ccc(OC)c(OC)c4)nc(N4CCOCC4)n3)CC2)cc1,-0.115% (inactive)
9,Cc1ccc(S(=O)(=O)c2c([N+](=O)[O-])c(=O)n(C)c3ccccc23)cc1,2.24% (inactive)
10,COc1ccc(CCNc2nc(N3CCOCC3)nc(N3CCOCC3)n2)cc1OC,0.746% (inactive)
11,Cc1ccc(Sc2c(Sc3ccc(C)cc3)c3ccccc3n(C)c2=O)cc1,0.838% (inactive)
12,Cc1ccc(Sc2c(Sc3ccc(C)cc3)c3ccccc3n(Cc3ccccc3)c2=O)cc1,0.136% (inactive)
13,Cn1c(=O)c([N+](=O)[O-])c(Cl)c2ccccc21,8.42% (inactive)
14,O=C(COc1ccc(Cl)cc1Cl)NNc1nc(N2CCOCC2)nc(N2CCOCC2)n1,-0.692% (inactive)
15,COc1c([N+](=O)[O-])c(=O)n(C)c2ccccc12,-0.158% (inactive)
16,COc1ccc(CCNc2nc(N3CCCC3)nc(N3CCCC3)n2)cc1OC,0.039% (inactive)
17,Cn1c(=O)c(Sc2ccccn2)c(Sc2ccccn2)c2ccccc21,-0.272% (inactive)
18,COCCn1c(=O)c(Sc2ccc(C)cc2)c(Sc2ccc(C)cc2)c2ccccc21,1.05% (inactive)
19,Cn1c(=O)c([N+](=O)[O-])c(Sc2ccccn2)c2ccccc21,3.69% (inactive)
20,COc1nc2ccccc2c(Sc2ccc(C)cc2)c1[N+](=O)[O-],0.891% (inactive)
21,COc1nc2ccccc2c(Cl)c1[N+](=O)[O-],0.103% (inactive)
22,CCn1c(=O)c(Sc2ccc(C)cc2)c(Sc2ccc(C)cc2)c2ccccc21,1.36% (inactive)
